Assay outcomes (PubChem)
HKDC1 inh – inhibitors of human hexokinase HKDC1; Q2TB90; recombinant HKDC1, G6PDH/diaphorase resazurin coupled fluorescence; inhibition, % at 20 µM; hit rate 0.16% among 340,000;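 active = inhibition above about 35% when tested at 20 µM, limit read from the data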;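 also: plate controls were DMSO wells with enzyme for no effect and DMSO wells lacking enzyme for full effect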
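test system = in-house recombinant HK5 (HKDC1) enzyme | amount = HKDC1 at 5 µg/mL | control set = DMSO-enzyme wells negative, buffer-substituted wells positive | compound = one dose of 20 µM, 1% DMSO | schedule = reaction time 90 min, room temperature, protected from light | technique = resorufin fluorescence at 613 nm | reagent = glucose with 1 mM ATP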
G6PDH counter – L. mesenteroides G6PDH inhibition counter-screen; Purified L. mesenteroides G6PDH, diaphorase/resazurin coupled fluorescence, 45 min; inhibition, % at 5 µM; hit rate 0.12% among 200,000; AID 1020; in the data active = inhibition above about 50%
Diaphorase inh – diaphorase inhibition or chemical oxidation counter-screen; diaphorase resazurin-to-resorufin fluorescence, NADH, 16 min; bacterial (C. kluyveri) enzyme, not human; inhibition, % at 20 µM; hit rate 0.69% among 190,000;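 active = primary screen inhibition at 20 µM above a set limit, cut at about 50% in these data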;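 also: plate controls were DMSO with full reaction for no effect and wells lacking NADH for full effect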
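Assay system: diaphorase enzyme from Clostridium kluyveri; Input: enzyme working solution with 0.14 U/mL diaphorase; Timing: 16 min at room temperature; Technique: resorufin fluorescence, excitation 544 nm, emission 590 nm; Benchmarks: positive control minus NADH, DMSO neutral control.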
PfGluPho inh – PfG6PD (Plasmodium falciparum) enzyme inhibition | PfGluPho enzyme, NADPH resazurin-diaphorase fluorescence | inhibition, % at 20 µM | hit rate 0.78% among 350,000 | AID 504690;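 active = inhibition reaching at least a set limit at 20 µM in the primary screen, cut at about 59% in these data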;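 also: 0% = DMSO wells with substrate and 100% = DMSO wells lacking glucose-6-phosphate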
HKDC1 act conf2 – HKDC1 (human) activation, single-dose confirmed; shares compounds with HKDC1 inh; recombinant HKDC1, G6PDH/diaphorase resazurin fluorescence; active compounds read low; inhibition, % at 20 µM; hit rate 14% among 740;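 active = inhibition at or below a set negative limit, negative inhibition meaning the enzyme was activated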
Active calls of the source: *; nt = not tested or not shown. Compounds with a hit are over-represented: about 1.3% of the library has one in this group of screens.

SMILES	HKDC1 inh	G6PDH counter	Diaphorase inh	PfGluPho inh	HKDC1 act conf2
O=C(CCl)N(c1ccc(Cl)cc1)c1c[nH]c2ccccc12	40.8*	-4.2	0.5	17.8	5.8
O=C(OCn1ncc(Cl)c(Cl)c1=O)c1ccc(C(F)(F)F)cc1	46.0*	8.9	5.2	7.7	2.1
Nc1nn2c(-c3ccccc3)cc(=O)[nH]c2c1N=Nc1ccc(Br)cc1	-24.6	11.9	31.5	-1.5	nt
Cc1cc2cc(CCNC(=O)c3ccc(S(=O)(=O)N4CCOCC4)cc3)c(=O)[nH]c2cc1C	41.4*	3.3	58.4*	32.0	45.0
COc1ccc(C2=CC3=C(Br)C(=O)C(C)(OC(=O)c4cccs4)C(=O)C3=CO2)cc1 (configuration not stated)	50.0*	nt	nt	12.7	3.8
Cc1cc(C(=O)CCl)c(C)n1CCc1ccc(Cl)cc1	39.1*	-0.6	13.8	17.4	9.8
O=C(CCl)N(c1ccccc1)c1c[nH]c2ccccc12	21.0	7.8	16.9	1.4	nt
NC1=C(Cl)C(=O)c2ccc(S(N)(=O)=O)cc2C1=O	-133.9	nt	nt	32.8	-42.9*
CCOC(=O)c1c(NC(=O)CSc2nnc(Cc3ccccc3)o2)sc(C(C)=O)c1C	1.2	-3.7	16.4	-3.3	nt
CCCc1nc2oc3c(OC)ncnc3c2c2c1COC(C)(C)C2	36.5*	5.0	37.1	45.5	42.4
O=C(O)c1ccc(-c2ccc(/C=c3/sc4nc5ccccc5n4c3=O)o2)cc1Cl	45.0*	nt	nt	29.6	-16.6
COc1ccc(O)c(/C=N/NC(=S)Nc2cccc(S(=O)(=O)N(C)C)c2)c1	-30.6	-11.3	4.7	-7.6	nt
CCCC(NC(=O)Cc1c(C)c2cc3c(C)c(C)oc3c(C)c2oc1=O)C(=O)N[C@@H](Cc1ccccc1)C(=O)O (some centres not stated)	52.0*	nt	nt	-6.5	-19.1
Cc1[nH]n(-c2ccccc2)c(=O)c1/C=N/Nc1nncc(-c2ccccc2)n1	-46.8	-12.4	6.5	-30.3	-60.6*
Cc1ccc(NNC(N)=S)cc1Cl	2.4	nt	nt	28.4	nt
CCCCn1c(=O)cc(O)c2ccccc21	3.4	1.8	14.2	4.1	nt
NC(=O)COc1ccc(/C=N\NC(=O)CC(=O)NCCc2ccccc2)cc1	0.6	nt	nt	-6.3	nt
CCOC(=O)N1CCN(C(=O)CN(C)S(=O)(=O)c2ccc(OCC)cc2)CC1	-6.2	nt	nt	-14.3	nt
COc1c(OC)c(O)c2c(=O)c(O)c(-c3ccccc3)oc2c1OC	-3.4	38.0	26.8	-10.4	nt
COc1cc2cc(c1Cl)N(C)C(=O)CC(OC(=O)C(C)N(C)C(C)=O)C1(C)OC1C(C)C1CC(O)(NC(=O)O1)C(OC)C=CC=C(C)C2 (configuration not stated)	-6.6	nt	nt	13.7	nt
N#Cc1ccc(CSc2nnc(NC(=O)c3ccc4ncsc4c3)s2)cc1	51.2*	15.8	9.0	-4.4	40.7
O=C(c1cccc(Cl)c1)C1CCCN(C(=O)c2ccc3c(c2)OCO3)C1 (configuration not stated)	-3.7	nt	nt	4.2	nt
COc1ccc(N2CCN(C(=O)CSc3nnc4c(C)cc5c(C)cc(C)cc5n34)CC2)cc1	42.9*	-47.3	43.7	38.5	19.2
Oc1ccc(Cc2ccccc2)c2cccnc12	-29.5	nt	nt	-11.3	nt
CCN(CC)CCCN1C=C2C(=O)C(C)(OC(=O)CCc3ccccc3)C(=O)C=C2C=C1c1ccc(C#N)cc1 (configuration not stated)	12.8	nt	nt	29.6	nt
SMILES	HKDC1 inh	G6PDH counter	Diaphorase inh	PfGluPho inh	HKDC1 act conf2
CC(=O)N1CCN(C2c3cccc4cccc(c34)C2NS(=O)(=O)c2ccccc2)CC1 (configuration not stated)	-49.4	-2.3	15.5	-22.4	-45.3*
O=C(O)c1ccccc1NS(=O)(=O)c1ccc(N/N=C/c2cccc(O)c2O)c([N+](=O)[O-])c1	36.4*	nt	nt	-48.7	25.9
CN(C)S(=O)(=O)c1cccc(CSCc2cccc(S(=O)(=O)N(C)C)c2)c1	-0.5	nt	nt	2.8	nt
Cc1oc2c(O)c(O)ccc2c(=O)c1-c1ccccc1	5.7	nt	nt	-6.4	nt
O=C(NCc1ccccc1)c1ccc2nc(-c3ccco3)c(-c3ccco3)nc2c1	32.0	21.5	46.5	44.3	nt
O=C1C=CC2(C=C1)O[C@H](Cc1ccccc1)[C@@H](Cc1ccccc1)O2	38.3*	nt	nt	37.3	3.1
CCN1C(=O)[C@H]2[C@@H](c3ccc(-c4ccc(OC)cc4)cc3)N[C@@](CC(C)C)(C(=O)OC)[C@H]2C1=O	-4.2	nt	nt	-2.7	nt
Cc1ccc(/C=C/c2nc3sc(C(=O)O)c(C)c3c(=O)[nH]2)cc1[N+](=O)[O-]	47.2*	nt	nt	28.9	-26.7
COc1cccc(C=NNC(=O)CCCC(=O)NN=Cc2cccc(OC)c2)c1	-3.6	nt	nt	13.9	nt
COc1ccc(-c2csc(Nc3ccc(S(N)(=O)=O)cc3)n2)cc1	-41.5	-0.6	27.7	47.6	-24.5
